Results reported in ChEMBL document CHEMBL1649424, “Design, synthesis, and biological activity of novel 5-((arylfuran/1H-pyrrol-2-yl)methylene)-2-thioxo-3-(3-(trifluoromethyl)phenyl)thiazolidin-4-ones as HIV-1 fusion inhibitors targeting gp41” (J Med Chem, 2011).

Assays:
[1] = test system: Human immunodeficiency virus 1; test: Antiviral activity against HIV1 3B infected in human MT2 cells assessed as inhibition viral p24 antigen production after 4 days by ELISA; format: functional, organism-based; conditions: Human immunodeficiency virus 1, 3B, MT2, 96 h
[2] = Cytotoxicity against human MT2 cells after 4 days by XTT assay; format: cell-based
How it was run: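 Cells (5 × 10⁵/mL) mixed with equal volume of compound at graded concentrations and held 4 days at 37 °C. XTT (1 mg/mL) containing 0.02 μM phenazine methosulphate added, then 4 h at 37 °C. Absorbance read at 450 nm. CC₅₀ by CalcuSyn.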

[3] = Selectivity index, ratio of CC50 for human MT2 cells to EC50 for HIV1 3B infected in human MT2 cells; format: toxicity, cell-based; conditions: MT2 cells (CC50) and HIV1 3B infected MT2 cells (EC50)
How it was run: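 Selectivity index taken as MT-2 CC₅₀ (XTT, 4 days) divided by EC₅₀ against HIV-1 IIIB infection (p24 ELISA).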

[4] = test system: Human immunodeficiency virus 1; test: Antiviral activity against HIV1 isolate 92US657 infected in human MT2 cells assessed as inhibition viral p24 antigen production after 4 days by ELISA; format: functional, organism-based; conditions: Human immunodeficiency virus 1, isolate 92US657, MT2, 96 h

Row | EC50 [1] | EC50 [4] | SMILES | CC50 at 96 h [2] | selectivity ratio [3]
1 | 61 nM | 477 nM | O=C(O)c1cccc(-c2ccc(/C=C3\SC(=S)N(CCc4ccccc4)C3=O)o2)c1O | 16400 nM | 269
2 | 145 nM | 1080 nM | O=C(O)c1cccc(-c2ccc(/C=C3\SC(=S)N(CCc4ccccc4)C3=O)o2)c1F | 28100 nM | 194
3 | 74 nM | 521 nM | O=C(O)c1cccc(-c2ccc(/C=C3\SC(=S)N(CCc4ccccc4)C3=O)o2)c1Cl | 30400 nM | 411
